Results as given in ChEMBL document CHEMBL1128202, “Identification of a series of 3-(benzyloxy)-1-azabicyclo[2.2.2]octane human NK1 antagonists” (J Med Chem, 1995).

tested on: Cavia porcellus; test: Inhibition of SP-induced extravasation in the skin of guinea pig after intraperitoneal administration of a dose of 1 (ug/kg); assay type: functional
In short: (§1)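 Guinea pigs given test compound (po or ip); dorsal skin shaved and Evans blue (0.5 mL, 2.5 g/100 mL saline) injected iv. 10 min later, SP (0.5 pmol in 0.1% HSA saline) injected intradermally; 1 h exposure, then CO2 euthanasia. 6-mm punch biopsies of injection sites; dye extracted overnight in formamide at 45 °C. Read-out: % inhibition of Evans blue leakage.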

Question: `FC(F)(F)c1cc(CO[C@H]2C3CCN(CC3)[C@H]2C(c2ccccc2)c2ccccc2)cc(C(F)(F)F)c1` [L-709210] was tested. Which Inhibition did it give?
Answer: 6%

tested on: Cavia porcellus; test: Inhibition of SP-induced extravasation in the skin of guinea pig after intraperitoneal administration of a dose of 10 (ug/kg); assay type: functional; in short: as §1

Question: Which Inhibition does the source give for `FC(F)(F)c1cc(CO[C@H]2C3CCN(CC3)[C@H]2C(c2ccccc2)c2ccccc2)cc(C(F)(F)F)c1` [L-709210] here?
Answer: 92%

molecular target: Substance-P receptor (Homo sapiens, UniProt P25103); test: Inhibition of binding of [125I]SP to the CHO cell line expressing human Tachykinin receptor 1; assay type: cell-based
Sequence (P25103 whole entry): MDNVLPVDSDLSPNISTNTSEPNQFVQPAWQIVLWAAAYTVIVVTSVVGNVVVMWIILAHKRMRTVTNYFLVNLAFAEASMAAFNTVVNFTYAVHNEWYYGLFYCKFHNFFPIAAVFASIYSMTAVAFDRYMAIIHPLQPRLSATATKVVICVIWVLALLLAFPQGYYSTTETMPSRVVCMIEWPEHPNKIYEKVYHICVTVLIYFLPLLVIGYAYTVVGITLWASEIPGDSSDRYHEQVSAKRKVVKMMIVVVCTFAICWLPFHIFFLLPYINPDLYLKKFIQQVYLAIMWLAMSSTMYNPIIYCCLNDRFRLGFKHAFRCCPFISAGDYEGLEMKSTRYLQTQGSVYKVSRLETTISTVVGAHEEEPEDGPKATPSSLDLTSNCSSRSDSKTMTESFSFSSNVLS

Question: With `FC(F)(F)c1cc(COC2C3CCN(CC3)C2C(c2ccccc2)C2CCCCC2)cc(C(F)(F)F)c1` (stereo not given) as the compound, how does the IC50 read?
Answer: 7.5 nM

Question: How did the IC50 turn out when `Clc1cccc(COC2C3CCN(CC3)C2C(c2ccccc2)c2ccccc2)c1` (stereo not given) was run?
Answer: 62 nM

Question: How did the IC50 turn out when `Cc1ccc(C)c(COC2C3CCN(CC3)C2C(c2ccccc2)c2ccccc2)c1` (stereo not given) was run?
Answer: 36 nM

Question: With `FC(F)(F)c1ccc(COC2C3CCN(CC3)C2C(c2ccccc2)c2ccccc2)cc1` (stereo not given) as the compound, how does the IC50 read?
Answer: 370 nM

Question: `Clc1ccc(COC2C3CCN(CC3)C2C(c2ccccc2)c2ccccc2)cc1` (stereo not given) was tested. Which IC50 did it give?
Answer: 417 nM

Question: For `c1ccc(COC2C3CCN(CC3)C2C(c2ccccc2)c2ccccc2)cc1` (stereo not given), which IC50 is on record?
Answer: 110 nM

Question: With `Cc1ccc(COC2C3CCN(CC3)C2C(c2ccccc2)c2ccccc2)cc1` (stereo not given) as the compound, how does the IC50 read?
Answer: 246 nM

Question: Which IC50 does the source give for `FC(F)(F)c1cc(COC2C3CCN(CC3)C2Cc2ccccc2)cc(C(F)(F)F)c1` (stereo not given) here?
Answer: 103 nM

Question: How did the IC50 turn out when `Brc1ccccc1COC1C2CCN(CC2)C1C(c1ccccc1)c1ccccc1` (stereo not given) was run?
Answer: 37 nM

Question: Which IC50 does the source give for `Fc1cc(F)cc(COC2C3CCN(CC3)C2C(c2ccccc2)c2ccccc2)c1` (stereo not given) here?
Answer: 33 nM

Question: How did the IC50 turn out when `FC(F)(F)c1cccc(COC2C3CCN(CC3)C2C(c2ccccc2)c2ccccc2)c1` (stereo not given) was run?
Answer: 300 nM

Question: With `N#Cc1ccc(COC2C3CCN(CC3)C2C(c2ccccc2)c2ccccc2)cc1` (stereo not given) as the compound, how does the IC50 read?
Answer: 950 nM

Question: For `Fc1ccccc1COC1C2CCN(CC2)C1C(c1ccccc1)c1ccccc1` (stereo not given), which IC50 is on record?
Answer: 93 nM

Question: How did the IC50 turn out when `Fc1cccc(COC2C3CCN(CC3)C2C(c2ccccc2)c2ccccc2)c1` (stereo not given) was run?
Answer: 37 nM

Question: How did the IC50 turn out when `Clc1ccccc1COC1C2CCN(CC2)C1C(c1ccccc1)c1ccccc1` (stereo not given) was run?
Answer: 80 nM

Question: For `Cc1ccc(COC2C3CCN(CC3)C2C(c2ccccc2)c2ccccc2)cc1C` (stereo not given), which IC50 is on record?
Answer: 172 nM

Question: Which IC50 does the source give for `Fc1ccc(COC2C3CCN(CC3)C2C(c2ccccc2)c2ccccc2)cc1` (stereo not given) here?
Answer: 252 nM

Question: How did the IC50 turn out when `Fc1ccc(F)c(COC2C3CCN(CC3)C2C(c2ccccc2)c2ccccc2)c1` (stereo not given) was run?
Answer: 106 nM

Question: With `Cc1cc(C)cc(COC2C3CCN(CC3)C2Cc2ccccc2)c1` (stereo not given) as the compound, how does the IC50 read?
Answer: 107 nM

Question: For `FC(F)(F)c1ccccc1COC1C2CCN(CC2)C1C(c1ccccc1)c1ccccc1` (stereo not given), which IC50 is on record?
Answer: 67 nM

Question: With `c1ccc(Oc2cccc(COC3C4CCN(CC4)C3C(c3ccccc3)c3ccccc3)c2)cc1` (stereo not given) as the compound, how does the IC50 read?
Answer: 62 nM

Question: With `COc1cccc(COC2C3CCN(CC3)C2C(c2ccccc2)c2ccccc2)c1` (stereo not given) as the compound, how does the IC50 read?
Answer: 56 nM

Question: How did the IC50 turn out when `Cc1cc(I)cc(COC2C3CCN(CC3)C2C(c2ccccc2)c2ccccc2)c1` (stereo not given) was run?
Answer: 0.32 nM

Question: Which IC50 does the source give for `FC(F)(F)c1cc(CO[C@@H]2C3CCN(CC3)[C@H]2C(c2ccccc2)c2ccccc2)cc(C(F)(F)F)c1` here?
Answer: 125 nM

Question: With `FC(F)(F)c1cc(CO[C@@H]2C3CCN(CC3)[C@@H]2C(c2ccccc2)c2ccccc2)cc(C(F)(F)F)c1` as the compound, how does the IC50 read?
Answer: 300 nM

Question: `Cc1cc(COC2C3CCN(CC3)C2C(c2ccccc2)c2ccccc2)cc([Si](C)(C)C)c1` (stereo not given) was tested. Which IC50 did it give?
Answer: 0.9 nM

Question: For `N#Cc1ccccc1COC1C2CCN(CC2)C1C(c1ccccc1)c1ccccc1` (stereo not given), which IC50 is on record?
Answer: 86 nM

Question: How did the IC50 turn out when `Cc1ccccc1COC1C2CCN(CC2)C1C(c1ccccc1)c1ccccc1` (stereo not given) was run?
Answer: 150 nM

Question: With `Cc1cccc(COC2C3CCN(CC3)C2C(c2ccccc2)c2ccccc2)c1` (stereo not given) as the compound, how does the IC50 read?
Answer: 20 nM

Question: Which IC50 does the source give for `N#Cc1cccc(COC2C3CCN(CC3)C2C(c2ccccc2)c2ccccc2)c1` (stereo not given) here?
Answer: 127 nM

Question: With `c1ccc(CN[C@H]2C3CCN(CC3)[C@H]2C(c2ccccc2)c2ccccc2)cc1` as the compound, how does the IC50 read?
Answer: 0.085 nM

Question: Which IC50 does the source give for `O=[N+]([O-])c1cccc(COC2C3CCN(CC3)C2C(c2ccccc2)c2ccccc2)c1` (stereo not given) here?
Answer: 197 nM

Question: `FC(F)(F)c1cc(CO[C@H]2C3CCN(CC3)[C@@H]2C(c2ccccc2)c2ccccc2)cc(C(F)(F)F)c1` was tested. Which IC50 did it give?
Answer: 0.2 nM

Question: For `Clc1cc(Cl)cc(COC2C3CCN(CC3)C2C(c2ccccc2)c2ccccc2)c1` (stereo in doubt; 67), which IC50 is on record?
Answer: 3.5 nM

Question: For `Clc1cc(Cl)cc(COC2C3CCN(CC3)C2C(c2ccccc2)c2ccccc2)c1` (stereo in doubt; 68), which IC50 is on record?
Answer: 9 nM

Question: For `FC(F)(F)c1cc(COC2C3CCN(CC3)C2C(c2ccccc2)c2ccccc2)cc(C(F)(F)F)c1` (stereo in doubt; 69), which IC50 is on record?
Answer: 1.6 nM

Question: `FC(F)(F)c1cc(COC2C3CCN(CC3)C2C(c2ccccc2)c2ccccc2)cc(C(F)(F)F)c1` (stereo in doubt; 70) was tested. Which IC50 did it give?
Answer: 2.7 nM

Question: For `Cc1cc(C)cc(COC2C3CCN(CC3)C2C(c2ccccc2)c2ccccc2)c1` (stereo in doubt; 72), which IC50 is on record?
Answer: 0.9 nM

Question: For `Cc1cc(C)cc(COC2C3CCN(CC3)C2C(c2ccccc2)c2ccccc2)c1` (stereo in doubt; 73), which IC50 is on record?
Answer: 0.26 nM

Question: How did the IC50 turn out when `COc1cc(COC2C3CCN(CC3)C2C(c2ccccc2)c2ccccc2)cc(OC)c1` (stereo in doubt; 75) was run?
Answer: 9.3 nM

Question: `COc1cc(COC2C3CCN(CC3)C2C(c2ccccc2)c2ccccc2)cc(OC)c1` (stereo in doubt; 76) was tested. Which IC50 did it give?
Answer: 8.3 nM

Question: Which IC50 does the source give for `COc1cc(C)cc(COC2C3CCN(CC3)C2C(c2ccccc2)c2ccccc2)c1` (stereo in doubt; 77) here?
Answer: 1.9 nM

Question: With `COc1cc(C)cc(COC2C3CCN(CC3)C2C(c2ccccc2)c2ccccc2)c1` (stereo in doubt; 78) as the compound, how does the IC50 read?
Answer: 1.5 nM

Question: With `Cc1cc(C)cc(COC2C3CCN(CC3)C2C(Cc2ccccc2)c2ccccc2)c1` (stereo in doubt; 85) as the compound, how does the IC50 read?
Answer: 3.2 nM

Question: How did the IC50 turn out when `Cc1cc(C)cc(COC2C3CCN(CC3)C2C(Cc2ccccc2)c2ccccc2)c1` (stereo in doubt; 86) was run?
Answer: 23 nM

Question: With `FC(F)(F)c1cc(COC2C3CCN(CC3)C2C(Cc2ccccc2)c2ccccc2)cc(C(F)(F)F)c1` (stereo in doubt; 87) as the compound, how does the IC50 read?
Answer: 3.9 nM

Question: Which IC50 does the source give for `FC(F)(F)c1cc(COC2C3CCN(CC3)C2C(Cc2ccccc2)c2ccccc2)cc(C(F)(F)F)c1` (stereo in doubt; 88) here?
Answer: 425 nM

Question: How did the IC50 turn out when `FC(F)(F)c1cc(COC2C3CCN(CC3)C2C(Cc2ccccc2)c2ccccc2)cc(C(F)(F)F)c1` (stereo in doubt; 89) was run?
Answer: 10 nM

Question: `Cc1cc(C)cc(COC2C3CCN(CC3)C2C(Cc2ccccc2)c2ccccc2)c1` (stereo in doubt; 90) was tested. Which IC50 did it give?
Answer: 353 nM

Question: `FC(F)(F)c1cc(CO[C@H]2C3CCN(CC3)[C@H]2C(c2ccccc2)c2ccccc2)cc(C(F)(F)F)c1` [L-709210] was tested. Which IC50 did it give?
Answer: 0.2 nM

tested on: Cavia porcellus; test: Inhibition of SP-induced extravasation in the skin of guinea pig after intraperitoneal administration of a dose of 3 (ug/kg); assay type: functional; in short: as §1

Question: For `FC(F)(F)c1cc(CO[C@H]2C3CCN(CC3)[C@H]2C(c2ccccc2)c2ccccc2)cc(C(F)(F)F)c1` [L-709210], which Inhibition is on record?
Answer: 59%

tested on: Cavia porcellus; test: Inhibition of SP-induced extravasation in the skin of guinea pig after intraperitoneal administration of a dose of 30 (ug/kg); assay type: functional; in short: as §1

Question: `FC(F)(F)c1cc(CO[C@H]2C3CCN(CC3)[C@H]2C(c2ccccc2)c2ccccc2)cc(C(F)(F)F)c1` [L-709210] was tested. Which Inhibition did it give?
Answer: 100%

tested on: Cavia porcellus; test: Inhibition of SP-induced extravasation in the skin of guinea pig after […] administration of a dose of 10 (ug/kg); assay type: functional; in short: as §1

Question: For `Cc1cc(C)cc(COC2C3CCN(CC3)C2C(c2ccccc2)c2ccccc2)c1` (stereo in doubt; 73), which Inhibition is on record?
Answer: 89%

tested on: Cavia porcellus; test: Inhibition of SP-induced extravasation in the skin of guinea pig after oral administration of a dose of 10 (ug/kg); assay type: functional; in short: as §1

Question: `FC(F)(F)c1cc(CO[C@@H]2C3CCN(CC3)[C@@H]2C(c2ccccc2)c2ccccc2)cc(C(F)(F)F)c1` was tested. Which Inhibition did it give?
Answer: -17%

Question: How did the Inhibition turn out when `FC(F)(F)c1cc(CO[C@H]2C3CCN(CC3)[C@@H]2C(c2ccccc2)c2ccccc2)cc(C(F)(F)F)c1` was run?
Answer: 70%

Question: With `Cc1cc(C)cc(COC2C3CCN(CC3)C2C(c2ccccc2)c2ccccc2)c1` (stereo in doubt; 72) as the compound, how does the Inhibition read?
Answer: 45%

Question: With `Cc1cc(C)cc(COC2C3CCN(CC3)C2C(c2ccccc2)c2ccccc2)c1` (stereo in doubt; 73) as the compound, how does the Inhibition read?
Answer: 40%

Question: Which Inhibition does the source give for `FC(F)(F)c1cc(CO[C@H]2C3CCN(CC3)[C@H]2C(c2ccccc2)c2ccccc2)cc(C(F)(F)F)c1` [L-709210] here?
Answer: 76%
